Data on 13 compounds can be found in ChEMBL document CHEMBL1125014, “Synthesis and structure-activity relationships of new 9-N-alkyl derivatives of 9(S)-erythromycylamine” (1990).

By ED50 is commonly meant the midpoint of the dose-response relation. Higher therefore signals a need for a large dose.

Values after ≈ are worked out from the molar mass of the structure shown. A value given as a limit tells only on which side of the number the result lay.

What all share (assay type): functional
Test [1] deals with Streptococcus pyogenes. Briefly: MIC value measured against streptococcus pyogenes C203.
Test [2] relates to Staphylococcus aureus. Briefly: MIC value measured against staphylococcus aureus X1.
Test [3] concerns Haemophilus influenzae. Briefly: MIC value was measured against haemophilus influenzae CL.
Test [4] relates to Streptococcus pyogenes. Briefly: Effective dose against mice infected with streptococcus pyogenes after peroral administration (in vivo). Conditions: in Mus musculus, po.
The test system of another test is Enterococcus faecalis. Briefly: MIC value was measured against streptococcus faecalis X66. The essentials: (§1)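 Susceptibility determined by standard agar-dilution method against a panel of bacterial strains.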
In test [5] the test system is Streptococcus pneumoniae. Briefly: Effective dose against mice infected with streptococcus pneumoniae after peroral administration (in vivo). The note with it: in Mus musculus, po.
The test system of test [6] is Streptococcus pneumoniae. Briefly: MIC value was measured against streptococcus pneumoniae park1. The essentials: as §1
The test system of test [7] is Staphylococcus epidermidis. Briefly: microbe, parasite or virus in culture.
The subject of test [8] is Staphylococcus aureus. Briefly: Effective dose against mice infected with Staphylococcus aureus after peroral administration (in vivo). The note with it: in Mus musculus, po.
Test [9] has as its system Haemophilus influenzae. Briefly: MIC value was measured against haemophilus influenzae. Summed up: as §1
In test [10] the test system is Streptococcus pneumoniae. Briefly: MIC value measured against streptococcus pneumoniae Park1.

Regarding `CC[C@H]1OC(=O)[C@H](C)[C@@H](OC2CC(C)(OC)C(O)C(C)O2)[C@H](C)[C@@H](OC2OC(C)CC(N(C)C)C2O)[C@](C)(O)C[C@@H](C)[C@H]2[C@H](C)[C@@H](OCN2C(C)C)[C@]1(C)O` (stereo partly drawn), the MIC with Streptococcus pyogenes [1] came out at 0.12 µg/mL (≈ 0.152 µM); against Staphylococcus aureus [2] it was 1 µg/mL (≈ 1.27 µM); in the test with Haemophilus influenzae [3], 4 µg/mL (≈ 5.07 µM); in the test with Enterococcus faecalis it was 0.25 µg/mL (≈ 0.317 µM); in the test with Streptococcus pneumoniae [6], 0.06 µg/mL (≈ 0.076 µM); in test [7], 0.5 µg/mL (≈ 0.634 µM). In addition, the ED50 in the test on Streptococcus pyogenes [4] was 7 mg/kg; in the test on Streptococcus pneumoniae [5], 6 mg/kg; in the test with Staphylococcus aureus [8], 9 mg/kg.
In the case of `CC[C@H]1OC(=O)[C@H](C)[C@@H](OC2CC(C)(OC)C(O)C(C)O2)[C@H](C)[C@@H](OC2OC(C)CC(N(C)C)C2O)[C@](C)(O)C[C@@H](C)[C@H](NCCC2=C(C)CCCC2(C)C)[C@H](C)[C@@H](O)[C@]1(C)O` (stereo partly drawn), the MIC is 0.5 µg/mL (≈ 0.565 µM) with Streptococcus pyogenes [1]; 1 µg/mL (≈ 1.13 µM) with Staphylococcus aureus [2]; 4 µg/mL (≈ 4.52 µM) in the test with Haemophilus influenzae [3]; 0.12 µg/mL (≈ 0.136 µM) with Enterococcus faecalis; 1 µg/mL (≈ 1.13 µM) in [7]. Further, the ED50 in the test on Streptococcus pyogenes [4], with Streptococcus pneumoniae [5] and in the test with Staphylococcus aureus [8] was over 50 mg/kg in each case.
As for `CC[C@H]1OC(=O)[C@H](C)[C@@H](OC2CC(C)(OC)C(O)C(C)O2)[C@H](C)[C@@H](OC2OC(C)CC(N(C)C)C2O)[C@](C)(O)C[C@@H](C)[C@H]2[C@H](C)[C@@H](OCN2C(C)CCCN(CC)CC)[C@]1(C)O` (stereo partly drawn), the MIC in the test on Streptococcus pyogenes [1] came to 0.5 µg/mL (≈ 0.563 µM); in the test on Staphylococcus aureus [2], 8 µg/mL (≈ 9.01 µM); with Haemophilus influenzae [3], 8 µg/mL (≈ 9.01 µM); with Enterococcus faecalis it was 2 µg/mL (≈ 2.25 µM); against Streptococcus pneumoniae [6] it was 0.5 µg/mL (≈ 0.563 µM); in test [7], 8 µg/mL (≈ 9.01 µM).
For the compound `CC[C@H]1OC(=O)[C@H](C)[C@@H](OC2CC(C)(OC)C(O)C(C)O2)[C@H](C)[C@@H](OC2OC(C)CC(N(C)C)C2O)[C@](C)(O)C[C@@H](C)[C@H](NCc2ccccc2)[C@H](C)[C@@H](O)[C@]1(C)O` (stereo partly drawn), the MIC is 0.06 µg/mL (≈ 0.0727 µM) against Streptococcus pyogenes [1]; 0.5 µg/mL (≈ 0.606 µM) in the test with Staphylococcus aureus [2]; 2 µg/mL (≈ 2.42 µM) in the test on Haemophilus influenzae [3]; 0.25 µg/mL (≈ 0.303 µM) in the test on Enterococcus faecalis; 0.015 µg/mL (≈ 0.0182 µM) against Streptococcus pneumoniae [6]; 0.5 µg/mL (≈ 0.606 µM) in [7]. For the same compound, the ED50 in the test on Streptococcus pyogenes [4] is 9 mg/kg; in the test with Streptococcus pneumoniae [5], 11 mg/kg; with Staphylococcus aureus [8] it was over 50 mg/kg.
As for `CCCN1CO[C@@H]2[C@@H](C)[C@@H]1[C@H](C)C[C@@](C)(O)[C@H](OC1OC(C)CC(N(C)C)C1O)[C@@H](C)[C@H](OC1CC(C)(OC)C(O)C(C)O1)[C@@H](C)C(=O)O[C@H](CC)[C@@]2(C)O` (stereo partly drawn), the MIC was 0.008 µg/mL (≈ 0.0101 µM) with Streptococcus pyogenes [1]; 0.25 µg/mL (≈ 0.317 µM) with Staphylococcus aureus [2]; 1 µg/mL (≈ 1.27 µM) with Haemophilus influenzae [3]; 0.12 µg/mL (≈ 0.152 µM) in the test on Enterococcus faecalis; 0.008 µg/mL (≈ 0.0101 µM) against Streptococcus pneumoniae [6]; 0.12 µg/mL (≈ 0.152 µM) in test [7]. For the same compound, the 50% effective dose (ED50) in the test with Streptococcus pyogenes [4] turned out to be 5 mg/kg; in the test on Streptococcus pneumoniae [5] it was 5 mg/kg; with Staphylococcus aureus [8], 7 mg/kg.
With `CC[C@H]1OC(=O)[C@H](C)[C@@H](OC2CC(C)(OC)C(O)C(C)O2)[C@H](C)[C@@H](OC2OC(C)CC(N(C)C)C2O)[C@](C)(O)C[C@@H](C)[C@H]2[C@H](C)[C@@H](OCN2C2CCCC2)[C@]1(C)O` (stereo partly drawn), the MIC with Streptococcus pyogenes [1] was found to be 0.12 µg/mL (≈ 0.147 µM); against Staphylococcus aureus [2], 1 µg/mL (≈ 1.23 µM); in the test on Haemophilus influenzae [3], 4 µg/mL (≈ 4.91 µM); with Enterococcus faecalis it was 0.5 µg/mL (≈ 0.613 µM); against Streptococcus pneumoniae [6] it was 0.06 µg/mL (≈ 0.0736 µM); in [7], 1 µg/mL (≈ 1.23 µM). Also, the figures for the 50% effective dose (ED50) in the test with Streptococcus pyogenes [4], in the test on Streptococcus pneumoniae [5] and with Staphylococcus aureus [8] were 10 mg/kg, 9 mg/kg and over 50 mg/kg, respectively.
Turning to `CC[C@H]1OC(=O)[C@H](C)[C@@H](OC2CC(C)(OC)C(O)C(C)O2)[C@H](C)[C@@H](OC2OC(C)CC(N(C)C)C2O)[C@](C)(O)C[C@@H](C)[C@H]2[C@H](C)[C@@H](OCN2Cc2ccccc2)[C@]1(C)O` (stereo partly drawn), the MIC in the test on Streptococcus pyogenes [1] was 0.12 µg/mL (≈ 0.143 µM); with Staphylococcus aureus [2] it was 1 µg/mL (≈ 1.19 µM); with Haemophilus influenzae [3], 4 µg/mL (≈ 4.78 µM); in the test with Enterococcus faecalis, 0.5 µg/mL (≈ 0.597 µM); in the test with Streptococcus pneumoniae [6], 0.06 µg/mL (≈ 0.0717 µM); in test [7] it was 0.5 µg/mL (≈ 0.597 µM). The values for the ED50 in the test on Streptococcus pyogenes [4], with Streptococcus pneumoniae [5] and in the test with Staphylococcus aureus [8] were 16 mg/kg, 15 mg/kg and over 50 mg/kg, respectively.
As to `CC[C@H]1OC(=O)[C@H](C)[C@@H](OC2CC(C)(OC)C(O)C(C)O2)[C@H](C)[C@@H](OC2OC(C)CC(N(C)C)C2O)[C@](C)(O)C[C@@H](C)[C@H](NCCCc2ccccc2)[C@H](C)[C@@H](O)[C@]1(C)O` (stereo partly drawn), the MIC in the test with Streptococcus pyogenes [1] stood at 0.015 µg/mL (≈ 0.0176 µM); in the test with Staphylococcus aureus [2], 1 µg/mL (≈ 1.17 µM); in the test on Haemophilus influenzae [3], 2 µg/mL (≈ 2.34 µM); in the test with Enterococcus faecalis, 0.06 µg/mL (≈ 0.0703 µM); in the test on Streptococcus pneumoniae [6] it was 0.015 µg/mL (≈ 0.0176 µM); in [7], 0.5 µg/mL (≈ 0.586 µM). In addition, the ED50 in the test with Streptococcus pyogenes [4] is 14 mg/kg; with Streptococcus pneumoniae [5], 17 mg/kg; with Staphylococcus aureus [8], 37 mg/kg.
For the compound `CCCCN[C@@H]1[C@H](C)[C@@H](O)[C@](C)(O)[C@@H](CC)OC(=O)[C@H](C)[C@@H](OC2CC(C)(OC)C(O)C(C)O2)[C@H](C)[C@@H](OC2OC(C)CC(N(C)C)C2O)[C@](C)(O)C[C@H]1C` (stereo partly drawn), the MIC worked out at 1 µg/mL (≈ 1.26 µM) in the test on Haemophilus influenzae [9]; 0.06 µg/mL (≈ 0.0758 µM) against Streptococcus pyogenes [1]; 0.25 µg/mL (≈ 0.316 µM) in the test with Staphylococcus aureus [2]; 1 µg/mL (≈ 1.26 µM) against Haemophilus influenzae [3]; 0.015 µg/mL (≈ 0.019 µM) in the test on Streptococcus pneumoniae [10]; 0.25 µg/mL (≈ 0.316 µM) in test [7]. The values for the ED50 with Streptococcus pyogenes [4], in the test on Streptococcus pneumoniae [5] and in the test with Staphylococcus aureus [8] were 13 mg/kg, 13 mg/kg and 15 mg/kg, respectively.
Take `CC[C@H]1OC(=O)[C@H](C)[C@@H](OC2CC(C)(OC)C(O)C(C)O2)[C@H](C)[C@@H](OC2OC(C)CC(N(C)C)C2O)[C@](C)(O)C[C@@H](C)[C@H](NCC(C)(C)CO)[C@H](C)[C@@H](O)[C@]1(C)O` (stereo partly drawn): the MIC against Haemophilus influenzae [9] came to 1 µg/mL (≈ 1.22 µM); in the test with Streptococcus pyogenes [1], 0.03 µg/mL (≈ 0.0365 µM); against Staphylococcus aureus [2], 1 µg/mL (≈ 1.22 µM); against Haemophilus influenzae [3], 1 µg/mL (≈ 1.22 µM); against Streptococcus pneumoniae [10] it was 0.015 µg/mL (≈ 0.0183 µM); in test [7], 1 µg/mL (≈ 1.22 µM). Besides, the ED50 is 20 mg/kg in the test on Streptococcus pyogenes [4], 46 mg/kg in the test with Streptococcus pneumoniae [5] and over 50 mg/kg in the test on Staphylococcus aureus [8].
On to `CC[C@H]1OC(=O)[C@H](C)[C@@H](OC2CC(C)(OC)C(O)C(C)O2)[C@H](C)[C@@H](OC2OC(C)CC(N(C)C)C2O)[C@](C)(O)C[C@@H](C)[C@H](NC2CCCC2)[C@H](C)[C@@H](O)[C@]1(C)O` (stereo partly drawn), for which the MIC against Haemophilus influenzae [9] was 2 µg/mL (≈ 2.49 µM); with Streptococcus pyogenes [1] it was 0.06 µg/mL (≈ 0.0747 µM); against Staphylococcus aureus [2], 1 µg/mL (≈ 1.25 µM); against Haemophilus influenzae [3], 2 µg/mL (≈ 2.49 µM); in the test on Streptococcus pneumoniae [10], 0.06 µg/mL (≈ 0.0747 µM); in test [7], 0.5 µg/mL (≈ 0.623 µM). Moreover, the figures for the ED50 in the test with Streptococcus pyogenes [4], in the test on Streptococcus pneumoniae [5] and in the test on Staphylococcus aureus [8] were 4 mg/kg, 4 mg/kg and 46 mg/kg, respectively.
For the compound `CC[C@H]1OC(=O)[C@H](C)[C@@H](OC2CC(C)(OC)C(O)C(C)O2)[C@H](C)[C@@H](OC2OC(C)CC(N(C)C)C2O)[C@](C)(O)C[C@@H](C)[C@H](NCCCCCO)[C@H](C)[C@@H](O)[C@]1(C)O` (stereo partly drawn), the MIC was found to be 2 µg/mL (≈ 2.44 µM) against Haemophilus influenzae [9]; 0.008 µg/mL (≈ 0.00974 µM) against Streptococcus pyogenes [1]; 0.5 µg/mL (≈ 0.609 µM) against Staphylococcus aureus [2]; 2 µg/mL (≈ 2.44 µM) against Haemophilus influenzae [3]; 0.008 µg/mL (≈ 0.00974 µM) in the test on Streptococcus pneumoniae [10]; 0.5 µg/mL (≈ 0.609 µM) in test [7]. Moreover, the ED50 is 43 mg/kg in the test with Streptococcus pyogenes [4], over 50 mg/kg in the test on Streptococcus pneumoniae [5] and over 50 mg/kg with Staphylococcus aureus [8].
In the case of `CC[C@H]1OC(=O)[C@H](C)[C@@H](OC2CC(C)(OC)C(O)C(C)O2)[C@H](C)[C@@H](OC2OC(C)CC(N(C)C)C2O)[C@](C)(O)C[C@@H](C)[C@H](NCC#Cc2ccccc2)[C@H](C)[C@@H](O)[C@]1(C)O` (stereo partly drawn), the MIC with Streptococcus pyogenes [1] came to 0.008 µg/mL (≈ 0.00942 µM); in the test on Staphylococcus aureus [2] it was 1 µg/mL (≈ 1.18 µM); against Haemophilus influenzae [3], 4 µg/mL (≈ 4.71 µM); against Enterococcus faecalis, 0.25 µg/mL (≈ 0.294 µM); with Streptococcus pneumoniae [6], 0.008 µg/mL (≈ 0.00942 µM); in [7], 0.5 µg/mL (≈ 0.589 µM). Further, the values for the ED50 in the test with Streptococcus pyogenes [4], in the test with Streptococcus pneumoniae [5] and in the test with Staphylococcus aureus [8] were 27 mg/kg, 34 mg/kg and over 50 mg/kg, respectively.
